SR-BI uptake up: activators of SR-BI mediated HDL lipid uptake | activation, % at 12.5 µM | CHO ldlA[mSR-BI] cells, DiI-HDL uptake fluorescence, 3 h; 100 = double the neutral-control signal | AID 504775 | actives 0.096% (n = 320,000);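 active means mean replicate activation of at least 60% and every replicate at or above 60%; inconclusive means mean or all-replicate condition met, but not both; inactive means mean below 60% and not all replicates reaching 60%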
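Material: SR-BI-overexpressing, LDLR-lacking CHO cells; schedule: compound exposure 3 h, 37 °C; reagent: DiI-labelled HDL at 10 µg/mL final; technique: bottom-read fluorescence, 550/595 nm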
PvdQ acylase: blocks Pseudomonas aeruginosa PvdQ acylase activity | actives 0.063% (n = 340,000) | inhibition, % at 10 µM | purified PvdQ acylase, fluorescence plate reader | AID 488965; in the data active means inhibition above about 30%, passing the limit was not always enough; inconclusive means no clear call, values can overlap the other calls
dFosB activator: activators of mouse delta FosB homodimer | purified delta FosB, TAMRA-CDK5 oligo fluorescence polarization; percent of positive-control signal above neutral wells | activation, % at 25 µM | AID 493131 | actives 0.99% (n = 340,000);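 active means mean activation above about 17%, with every replicate also reaching it, limit read from the data, passing the limit was not always enough; inconclusive means only one of the two conditions met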
Target sequence (P13346 whole entry, looked up): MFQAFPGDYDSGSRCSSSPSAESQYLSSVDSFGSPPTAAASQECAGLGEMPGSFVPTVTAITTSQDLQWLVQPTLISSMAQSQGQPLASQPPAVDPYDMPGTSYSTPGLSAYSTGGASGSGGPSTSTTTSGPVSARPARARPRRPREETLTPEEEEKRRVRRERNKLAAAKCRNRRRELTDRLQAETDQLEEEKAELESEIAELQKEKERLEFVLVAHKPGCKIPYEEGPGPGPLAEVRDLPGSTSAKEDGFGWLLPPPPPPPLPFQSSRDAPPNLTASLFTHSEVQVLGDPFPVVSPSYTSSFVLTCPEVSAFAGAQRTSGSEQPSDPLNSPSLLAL
XiGFP reactiv: reactivates the inactive X chromosome in mouse fibroblasts | XiGFP mouse fibroblasts, % GFP-positive cells imaging, 3 d; cells co-treated with 5-aza-dC sensitizer; scaled so ellipticine positive control = 100% | activation, % at 7.58 µM | actives 0.055% (n = 360,000);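 active means mean normalized replicate activation at least 10% and every replicate at or above 10%; inconclusive means only one of the two criteria met; inactive means mean below 10% and not all replicates reach 10%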
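System: XiGFP fibroblasts, SV40-immortalized. Medium: DMEM plus 5-aza-dC sensitizer. Doses: single point. Timing: 3 d treatment, 15 min room-temperature fixation. Control set: ellipticine 6 µM.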
Ecoli rRNA inh: inhibits bacterial ribosomal RNA function over humanized ribosomes; E. coli WT GFP vs humanized-ribosome RFP mutants, fluorescence, 24 h; active compounds read low; DMSO median 0, no signal -100; GFP signal change (wild-type ribosome), % (test concentration not listed); actives 1.6% (n = 350,000);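 active means significant combined selectivity score with lowered wild-type GFP, culture density cut under 30%, mutant RFP and density less affected; inactive means any of these conditions unmet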
SR-BI HDL uptake: blocks mouse SR-BI lipid uptake from DiI-HDL; Q61009; ldlA[mSR-BI] CHO cells, DiI-HDL uptake fluorescence, 3 h; inhibition, % at 12.5 µM; actives 0.96% (n = 320,000); AID 488896;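 active means mean replicate inhibition of at least 70% and a set share of replicates each scoring 70 or more; inconclusive means meets just one of the two criteria; inactive means fails both criteria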
Hits are given with their value; - = inactive; ? = inconclusive; . = not tested or not shown. Sampled rows, rich in hits. Any-hit rate of the full collection: about 2.6%.

SMILES	SR-BI uptake up	PvdQ acylase	dFosB activator	XiGFP reactiv	Ecoli rRNA inh	SR-BI HDL uptake
COc1ccc(Cn2c(-c3ccc(Br)cc3)c[n+]3ccccc23)cc1	-	-	-	-	-30.4	-
CC(C)CC#Cc1ccc([C@@H]2[C@H](CO)N3CCCCN(S(=O)(=O)c4ccc(F)cc4)C[C@@H]23)cc1	.	.	.	-	-19.0	.
Cc1nc(SCC(=O)NCc2ccccc2)c2oc3ccccc3c2n1	-	-	-	.	.	-
CC(C)c1cc(C(C)C)c(S(=O)(=O)N2CCNCC2)c(C(C)C)c1	-	-	-	-	-44	-
COc1ccccc1NC(=O)N(C)C[C@@H]1Oc2ncc(Br)cc2C(=O)N([C@@H](C)CO)C[C@H]1C	.	.	.	-	-	.
COCCN(C(=O)COC(=O)CCc1ccccc1OC)c1c(N)n(Cc2ccccc2)c(=O)[nH]c1=O	-	-	-	-	-	-
COc1ccc(CCNC(=O)c2cccc(NC(=O)CC3SC(N4CCCCC4)=NC3=O)c2)cc1OC (configuration not stated)	-	-	-	-	-	77.5
O=C(NC1CCCc2c1cnn2-c1cc(F)cc(F)c1)c1ccccn1 (configuration not stated)	-	-	-	-	-	-
Cc1ccc(-n2c(C)nc3c(cnn3-c3ccccc3Cl)c2=O)cc1C	-	-	-	.	.	-
O=C(Cn1c2ccccc2c(=O)c2cc([N+](=O)[O-])ccc21)Nc1ccccc1Cl	-	-	62.8	-	-	-
O=C(Nc1ccccc1Cl)N1C[C@H]2[C@@H](c3ccccc31)[C@H](CO)N2Cc1ccccc1	.	.	.	-	-23	.
CN(CC(=O)Nc1ccccc1Cl)C(=O)COC(=O)c1ccc(C(F)(F)F)cc1	-	-	-	-	-	-
Cc1cccc(-c2ccc([C@@H]3[C@H](CO)N4CCCCN(S(=O)(=O)c5ccccc5C)C[C@@H]34)cc2)c1	.	.	.	-	-42.6	.
CCOc1ccc(N(C(C)C(=O)N/N=C(\C)c2cccc(NC(=O)c3ccccc3)c2)S(C)(=O)=O)cc1 (configuration not stated)	-	-	-	.	.	78
CCc1nnc(NC(=O)NCN2C(=O)C3C4C=CC(C4)C3C2=O)s1 (configuration not stated)	-	-	-	.	.	-
Cc1nnc(NC(=O)c2csc3c2CCCC3)s1	.	.	.	-	-	.
O=C(NC1CCCCCC1)c1cc2ccccc2oc1=O	-	-	-	-	-24	-
Cc1cc(NC(=O)/C=C/c2ccc(F)cc2)n(-c2nc3ccccc3[nH]2)n1	-	-	-	-	-	-
C[C@@H](O)C#Cc1cnc2c(c1)C(=O)N([C@@H](C)CO)C[C@H](C)[C@@H](CN(C)C(=O)c1ccc(F)cc1)O2	.	.	.	-	-	.
N#C/C(=C(/O)CCl)c1nc(-c2ccccc2)cs1	.	-	-	-	-	.
COc1ccc(Cl)cc1NC(=O)NCC1CCN(C(=O)OC(C)(C)C)CC1	-	-	-	-	-20.4	-
CCOc1ccc(-c2c(C(=O)N/N=C/c3ccc(C)o3)nnn2-c2nonc2N)cc1	-	-	-	-	-	75.8
COc1cc(NC(=O)COc2cccc3c2OC(C)(C)C3)cc(OC)c1OC	-	-	-	-	-	88.0
COc1cc(OC)cc(C(=O)Nc2nc(CC(=O)NCCc3ccccc3)cs2)c1	-	-	-	-	-	81
COc1cc2ccccc2cc1C(=O)NC1CCC(C)CC1 (configuration not stated)	-	-	-	-	-	71
SMILES	SR-BI uptake up	PvdQ acylase	dFosB activator	XiGFP reactiv	Ecoli rRNA inh	SR-BI HDL uptake
CC(=O)N1CC(C)Sc2ccc(S(=O)(=O)NCCc3ccccc3)cc21 (configuration not stated)	-	-	-	-	-25	-
CCCn1c(N)c(C(=O)CSc2nc3ccccc3n2CCC#N)c(=O)n(C)c1=O	-	-	-	.	.	-
CN(C)S(=O)(=O)c1cccc(NC(=O)COc2ccccc2C(=O)NCc2ccccc2)c1	-	-	-	-	-33.9	-
COc1cc(/C=N/NS(=O)(=O)c2ccc(C)c([N+](=O)[O-])c2)ccc1O	-	-	-	-	-	-
N=c1c2c(ncn1CCCO)Oc1ccc3ccccc3c1C2c1ccccc1 (configuration not stated)	.	.	.	-	-19	.
CC1=C(C(=O)OCc2ccccc2)C(c2cccnc2)n2ncnc2N1 (configuration not stated)	-	-	-	.	.	-
COc1c(O)cc2c(c1O)C1OC(CO)C(O)C(O)C1OC2=O (configuration not stated)	-	-	-	-	-22	-
COc1ccc(C(=O)N/N=C/c2ccccn2)cc1OC	-	-	-	-	-29	-
Cn1c(N)c(C(=O)COC(=O)/C=C/c2ccccc2)c(=O)n(C)c1=O	-	-	-	-	-20	-
CN(C)c1ccc(/C=C/c2cc[n+](C)cc2)cc1	-	-	32.1	.	.	-
CCOC(=O)C1CCCN(C(=O)c2cc(-c3ccncc3)nc3ccccc23)C1 (configuration not stated)	-	-	-	-	-	-
O=[N+]([O-])c1ccccc1N/N=C/c1c[nH]c2ccccc12	-	-	-	.	.	110.4
NC(=O)N/N=C1\c2ccccc2-c2c(C(N)=O)cccc21	-	-	-	-	-	-
CC(=O)Nc1cccc(-c2cn3ccccc3n2)c1	-	-	-	-	-	-
CCCOc1ccc(-c2c(C(=O)N/N=C/c3ccc(C)o3)nnn2-c2nonc2N)cc1	-	-	?	-	-	78.3
O=C(/C=C/c1cccs1)NC(=S)Nc1ccc(C(=O)O)cc1	.	-	-	-	-	.
O=C1CCC/C(=N/Nc2ccc(Cl)cc2)C1	-	-	-	-	-	80
CCC(C)NC(=O)N1c2ccccc2Sc2ccccc21 (configuration not stated)	-	-	-	-	-31.4	-
O=C(Nc1ccc(N2CCCC2)cc1)c1cc2ccccc2o1	-	-	-	-	-	72
O=C(COC(=O)c1cc([N+](=O)[O-])ccc1N1CCOCC1)Nc1ccc(Cl)cc1	-	-	-	-	-33.5	-
N#CCN(N=Nc1ccccc1)c1ccccc1	-	75	-	-	-	-
CCOC(=O)C1=C(C)Nc2ccccc2N=C1NC(=O)C(c1ccccc1)c1ccccc1	-	-	-	-	-20.9	-
CCOC(=O)C1CCCN(Cc2cccc(Oc3ccccc3)c2)C1 (configuration not stated)	-	-	-	-	-	-
COCCn1c(SCC(=O)Nc2ccc(NC(C)=O)cc2)nc2c([nH]c3ccccc32)c1=O	-	-	-	-	-	-
COc1cc(NC(=O)NCc2ccco2)ccc1-c1ccc(NC(=O)NCc2ccco2)cc1OC	-	-	-	-	-	74.0
SMILES	SR-BI uptake up	PvdQ acylase	dFosB activator	XiGFP reactiv	Ecoli rRNA inh	SR-BI HDL uptake
CCOC(=O)C1CCCN(C(=O)c2cc(-c3ccc(F)cc3)nc3ccccc23)C1 (configuration not stated)	-	-	-	-	-	70
COc1ccc(/C=N/NC(=O)C(=O)/C=C2\NC3(CCCC3)Cc3ccccc32)cc1	-	-	-	-	.	-
COc1ccc(CCN(C)Cc2c(O)ccc3cc(Br)ccc23)cc1OC	-	-	-	-	-27	-
COC(=O)c1cnc(NC(=O)C2(C)CCCN(C(C)=O)C2)s1 (configuration not stated)	.	.	.	-	-	.
COc1cc(OC)cc(C(=O)Nc2cccc(C(C)=O)c2)c1	-	-	-	.	.	-
CCN1C(=O)c2ccccc2Sc2ccc(C(=O)O)cc21	-	-	-	-	-	-
